This is an account of results in paper PMC11229888 (RSC Advances, 2024).

The structures appear in SMILES notation.

For one experiment, the system named is MCF-7. Briefly: MTT anti-proliferative assay, MCF-7. The experiment is classed as cell-based. The note with it: Homo sapiens, MCF7, read-out: IC50 MCF-7. The gist of the method: (§1)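 Cells grown in RPMI-1640 with 10% FBS, 100 units per ml penicillin and 100 μg ml−1 streptomycin at 37 °C, 5% CO2. Seeded at 1.0 × 10^4 cells per well for 48 h, then exposed to a range of test compound concentrations for 24 h. MTT (5 mg ml−1) added for 4 h, formazan dissolved in DMSO, A570 read; viability as percent of untreated; IC50 derived.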
(Formazan colour is commonly taken as a measure of viable cells.)

For a further experiment, the system named is Hep G2. The experiment in a line: MTT anti-proliferative assay, Hep G2. The note with it: Homo sapiens, HepG2, read-out: IC50 Hep G2. It is filed as cell-based. The method in brief:
as §1

The next experiment deals with VEGFR-2 (Homo sapiens, UniProt P35968). Briefly: biochemical. The note with it: IC50 VEGFR-2, mean ± S.D. of three experiments.
Chain of VEGFR-2 (P35968 20-1356): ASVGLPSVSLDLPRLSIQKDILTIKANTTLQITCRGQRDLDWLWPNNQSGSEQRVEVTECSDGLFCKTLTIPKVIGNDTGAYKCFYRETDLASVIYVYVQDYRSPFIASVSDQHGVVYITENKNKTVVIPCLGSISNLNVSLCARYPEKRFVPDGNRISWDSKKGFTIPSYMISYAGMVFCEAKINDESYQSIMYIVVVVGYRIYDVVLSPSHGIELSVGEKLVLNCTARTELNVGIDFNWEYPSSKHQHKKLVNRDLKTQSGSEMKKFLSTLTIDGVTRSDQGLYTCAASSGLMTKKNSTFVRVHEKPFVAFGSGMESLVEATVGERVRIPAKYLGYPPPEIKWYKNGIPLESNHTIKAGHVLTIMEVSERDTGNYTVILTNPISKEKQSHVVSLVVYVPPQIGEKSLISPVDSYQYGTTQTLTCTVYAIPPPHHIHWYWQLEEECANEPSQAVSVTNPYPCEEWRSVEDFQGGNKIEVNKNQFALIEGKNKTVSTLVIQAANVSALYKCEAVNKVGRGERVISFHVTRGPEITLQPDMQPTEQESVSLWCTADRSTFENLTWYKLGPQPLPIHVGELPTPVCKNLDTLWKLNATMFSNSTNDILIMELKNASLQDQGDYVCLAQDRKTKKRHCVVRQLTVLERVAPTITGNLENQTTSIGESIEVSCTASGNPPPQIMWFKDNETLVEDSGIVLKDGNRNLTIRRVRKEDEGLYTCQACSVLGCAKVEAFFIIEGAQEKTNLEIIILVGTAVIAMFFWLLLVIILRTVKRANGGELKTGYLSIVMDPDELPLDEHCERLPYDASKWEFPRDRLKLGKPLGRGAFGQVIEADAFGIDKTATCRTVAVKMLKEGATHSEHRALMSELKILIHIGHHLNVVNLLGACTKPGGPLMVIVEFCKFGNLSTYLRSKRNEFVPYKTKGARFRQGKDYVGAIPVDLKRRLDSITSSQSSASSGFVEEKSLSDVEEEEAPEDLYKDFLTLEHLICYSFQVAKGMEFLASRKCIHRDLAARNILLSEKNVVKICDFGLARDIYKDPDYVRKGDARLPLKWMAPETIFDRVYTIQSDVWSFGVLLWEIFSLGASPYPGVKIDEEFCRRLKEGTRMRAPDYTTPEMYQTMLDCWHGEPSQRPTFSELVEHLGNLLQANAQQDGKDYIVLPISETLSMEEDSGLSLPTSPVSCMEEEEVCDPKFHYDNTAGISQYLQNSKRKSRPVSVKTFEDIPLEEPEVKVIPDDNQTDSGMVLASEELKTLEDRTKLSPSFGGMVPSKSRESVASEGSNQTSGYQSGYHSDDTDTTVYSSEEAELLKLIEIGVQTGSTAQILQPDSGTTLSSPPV
In another experiment the test system is VEGFR-1. The note with it: read-out: IC50 VEGFR-1; cited from earlier work.

As a reminder, the IC50 is the concentration at which inhibition is half-maximal.

Turning to `CC(=NNC(=O)c1ccccc1)c1ccc(Nc2nnc(-c3ccc(Cl)cc3)c3ccccc23)cc1` [Compound 2a, N′-(1-[4-{(4-[4-Chlorophenyl]phthalazin-1-yl)amino}phenyl]ethylidene)benzohydrazide], the IC50 came out at 1550 ± 10 nM in the experiment on MCF-7 and 770 ± 10 nM in the experiment with Hep G2.
The corresponding values for `CC(=NNC(=O)c1ccc(N)cc1)c1ccc(Nc2nnc(-c3ccc(Cl)cc3)c3ccccc23)cc1` [Compound 2e, 4-Amino-N′-(1-[4-{(4-[4-chlorophenyl]phthalazin-1-yl)amino}phenyl]ethylidene)benzohydrazide] are 710 ± 20 nM and 1190 ± 40 nM.
As to `O=C(C=Cc1ccccc1)Nc1ccc(Oc2nnc(-c3ccc(Cl)cc3)c3ccccc23)cc1` [Compound 5d, N-(4-[{4-(4-Chlorophenyl)phthalazin-1-yl}oxy]phenyl)cinnamamide], the IC50 in the experiment on MCF-7 is 1120 ± 20 nM; in the experiment on Hep G2 it was 1260 ± 30 nM.
The corresponding values for `CC(=NNC(=S)Nc1ccccc1)c1ccc(Nc2nnc(-c3ccc(Cl)cc3)c3ccccc23)cc1` [Compound 3b, 2-(1-[4-{(4-[4-Chlorophenyl]phthalazin-1-yl)amino}phenyl]ethylidene)-N-phenylhydrazine-1-carbothioamide] are 870 ± 20 nM and 1530 ± 60 nM.
In the case of `O=C(Nc1ccccc1)Nc1ccc(Oc2nnc(-c3ccc(Cl)cc3)c3ccccc23)cc1` [Compound 4a, 1-(4-[{4-(4-Chlorophenyl)phthalazin-1-yl}oxy]phenyl)-3-phenylurea], the figures for the 50% inhibitory concentration (IC50) with MCF-7, with Hep G2 and on VEGFR-2 were 180 nM, 90 ± 10 nM and 196 ± 10 nM, respectively.
For `CNC(=O)c1cc(Oc2ccc(NC(=O)Nc3ccc(Cl)c(C(F)(F)F)c3)cc2)ccn1` [Sorafenib, reference compound], the IC50 in the experiment with MCF-7 amounted to 50 ± 10 nM; with Hep G2 it was 30 ± 10 nM.
As to `CC(=O)Nc1ccc(Oc2nnc(-c3ccc(Cl)cc3)c3ccccc23)cc1` [Compound 5a, N-(4-[{4-(4-Chlorophenyl)phthalazin-1-yl}oxy]phenyl)acetamide], the IC50 in the experiment on MCF-7 was 180 nM; in the experiment with Hep G2 it was 260 nM; on VEGFR-2 it was 548 ± 20 nM.
As for `CC(=NNC(=O)c1ccccc1O)c1ccc(Nc2nnc(-c3ccc(Cl)cc3)c3ccccc23)cc1` [Compound 2d, N′-(1-[4-{(4-[4-Chlorophenyl]phthalazin-1-yl)amino}phenyl]ethylidene)-2-hydroxybenzohydrazide], the IC50 with MCF-7 was found to be 3710 ± 70 nM; in the experiment on Hep G2, 2180 ± 30 nM.
As to `CC(=NNC(N)=S)c1ccc(Nc2nnc(-c3ccc(Cl)cc3)c3ccccc23)cc1` [Compound 3a, 2-(1-[4-{(4-[4-Chlorophenyl]phthalazin-1-yl)amino}phenyl]ethylidene)hydrazine-1-carbothioamide], the IC50 with MCF-7 stood at 180 nM; in the experiment on Hep G2, 180 nM; against VEGFR-2 it was 375 ± 10 nM.
Turning to `O=C(Nc1ccc(Oc2nnc(-c3ccc(Cl)cc3)c3ccccc23)cc1)c1cccc([N+](=O)[O-])c1` [Compound 5c, N-(4-[{4-(4-Chlorophenyl)phthalazin-1-yl}oxy]phenyl)-3-nitrobenzamide], the IC50 in the experiment with MCF-7 is 180 nM; with Hep G2, 1370 ± 140 nM.
Regarding `O=C(Nc1ccc(Oc2nnc(-c3ccc(Cl)cc3)c3ccccc23)cc1)c1ccccc1` [Compound 5b, N-(4-[{4-(4-Chlorophenyl)phthalazin-1-yl}oxy]phenyl)benzamide], the IC50 amounted to 150 nM in the experiment on MCF-7, 220 nM in the experiment on Hep G2 and 331 ± 10 nM against VEGFR-2.
`CC(=NNC(=O)c1ccccc1Cl)c1ccc(Nc2nnc(-c3ccc(Cl)cc3)c3ccccc23)cc1` [Compound 2c, 2-Chloro-N′-(1-[4-{(4-[4-chlorophenyl]phthalazin-1-yl)amino}phenyl]ethylidene)benzohydrazide]: the IC50 stood at 1740 ± 10 nM in the experiment with MCF-7 and 590 ± 10 nM in the experiment with Hep G2.
On to `CC(=NNC(=O)c1ccncc1)c1ccc(Nc2nnc(-c3ccc(Cl)cc3)c3ccccc23)cc1` [Compound 2g, N′-(1-[4-{(4-[4-Chlorophenyl]phthalazin-1-yl)amino}phenyl]ethylidene)isonicotinohydrazide], for which the IC50 with MCF-7 stood at 150 nM; with Hep G2 it was 120 ± 10 nM; on VEGFR-2, 148 ± 10 nM.
`CC(=NNC(=O)c1cccnc1)c1ccc(Nc2nnc(-c3ccc(Cl)cc3)c3ccccc23)cc1` [Compound 2f, N′-(1-[4-{(4-[4-Chlorophenyl]phthalazin-1-yl)amino}phenyl]ethylidene)nicotinohydrazide]: the half-inhibitory concentration (IC50) with MCF-7 amounted to 780 ± 10 nM; in the experiment on Hep G2 it was 750 ± 10 nM.
The corresponding values for `S=C(Nc1ccccc1)Nc1ccc(Oc2nnc(-c3ccc(Cl)cc3)c3ccccc23)cc1` [Compound 4b, 1-(4-[{4-(4-Chlorophenyl)phthalazin-1-yl}oxy]phenyl)-3-phenylthiourea] are 1520 ± 10 nM and 1630 ± 30 nM.
The corresponding values for `CC(=NNC(=O)c1ccccc1Br)c1ccc(Nc2nnc(-c3ccc(Cl)cc3)c3ccccc23)cc1` [Compound 2b, 2-Bromo-N′-(1-[4-{(4-[4-chlorophenyl]phthalazin-1-yl)amino}phenyl]ethylidene)benzohydrazide] are 980 ± 10 nM and 630 ± 10 nM.
As for `Clc1ccc(Nc2nnc(Cc3ccncc3)c3ccccc23)cc1` [Vatalanib], the half-inhibitory concentration (IC50) with VEGFR-1 is 380 nM.
